Test system: HEK-293T
Test: Multiplex assay against HEK293T
Type: toxicity, cell-based
Conditions: human
Summary of the method: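 With compound added, live cells were imaged on a CQ1 microscope at 37°C and 5% CO2; staining with Hoechst33342, BioTracker Green Microtubule Cytoskeleton Dye, MitoTracker Red and Annexin V Alexa Fluor 680 had been done at seeding. The CellPathfinder machine-learning gating scheme split cells into Hoechst high-intensity objects or normal cells, normal cells into healthy, pyknosed or fragmented nuclei, and pyknosed cells into mitotic or apoptotic. The tubulin, mitochondrial-mass and membrane-permeability phenotypes are per cents of healthy-nucleus cells.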

[1] = 12 h, 1 µM, compound concentration 1 uM, replicate 1
[2] = 12 h, 1 µM, compound concentration 1 uM, replicate 2
[3] = 12 h, 10 µM, compound concentration 10 uM, replicate 1
[4] = 12 h, 10 µM, compound concentration 10 uM, replicate 2
[5] = 24 h, 1 µM, compound concentration 1 uM, replicate 1
[6] = 24 h, 1 µM, compound concentration 1 uM, replicate 2
[7] = 24 h, 10 µM, compound concentration 10 uM, replicate 1
[8] = 24 h, 10 µM, compound concentration 10 uM, replicate 2
[9] = 48 h, 1 µM, compound concentration 1 uM, replicate 1
[10] = 48 h, 1 µM, compound concentration 1 uM, replicate 2
[11] = 48 h, 10 µM, compound concentration 10 uM, replicate 1
[12] = 48 h, 10 µM, compound concentration 10 uM, replicate 2

Cc1noc(-c2ccc(-c3ccc(CC(=O)O)cc3)cc2)c1NC(=O)O[C@H](C)c1ccccc1Cl
Population Apoptotic (%) [1]: 29% | Population Fragmented Nuclei (%) [1]: 7% | Population Healthy Nuclei (%) [1]: 79% | Population Hoechst High Intensity Objects (%) [1]: 5% | Population Membrane Permeable-Phenotype (%) [1]: 0% | Population Mitochondria Different-Phenotype (%) [1]: 38% | Population Mitotic Cells (%) [1]: 70% | Population Normal (%) [1]: 94% | Population Pyknosed Nuclei (%) [1]: 13% | Population Tubulin-Different-Phenotype (%) [1]: 29% | Total Cell Count [1]: 403 | Population Apoptotic (%) [2]: 59% | Population Fragmented Nuclei (%) [2]: 4% | Population Healthy Nuclei (%) [2]: 77% | Population Hoechst High Intensity Objects (%) [2]: 11% | Population Mitochondria Different-Phenotype (%) [2]: 69% | Population Mitotic Cells (%) [2]: 40% | Population Normal (%) [2]: 88% | Population Pyknosed Nuclei (%) [2]: 17% | Population Tubulin-Different-Phenotype (%) [2]: 28% | Total Cell Count [2]: 296 | Population Apoptotic (%) [3]: 51% | Population Fragmented Nuclei (%) [3]: 11% | Population Healthy Nuclei (%) [3]: 68% | Population Hoechst High Intensity Objects (%) [3]: 7% | Population Membrane Permeable-Phenotype (%) [3]: 0% | Population Mitochondria Different-Phenotype (%) [3]: 72% | Population Mitotic Cells (%) [3]: 48% | Population Normal (%) [3]: 92% | Population Pyknosed Nuclei (%) [3]: 20% | Population Tubulin-Different-Phenotype (%) [3]: 65% | Total Cell Count [3]: 295 | Population Apoptotic (%) [4]: 41% | Population Fragmented Nuclei (%) [4]: 8% | Population Healthy Nuclei (%) [4]: 72% | Population Hoechst High Intensity Objects (%) [4]: 14% | Population Mitochondria Different-Phenotype (%) [4]: 69% | Population Mitotic Cells (%) [4]: 58% | Population Normal (%) [4]: 85% | Population Pyknosed Nuclei (%) [4]: 18% | Population Tubulin-Different-Phenotype (%) [4]: 34% | Total Cell Count [4]: 341 | Population Apoptotic (%) [5]: 22% | Population Fragmented Nuclei (%) [5]: 10% | Population Healthy Nuclei (%) [5]: 79% | Population Hoechst High Intensity Objects (%) [5]: 5% | Population Membrane Permeable-Phenotype (%) [5]: 0% | Population Mitochondria Different-Phenotype (%) [5]: 23% | Population Mitotic Cells (%) [5]: 77% | Population Normal (%) [5]: 94% | Population Pyknosed Nuclei (%) [5]: 9% | Population Tubulin-Different-Phenotype (%) [5]: 17% | Total Cell Count [5]: 570 | Population Apoptotic (%) [6]: 40% | Population Fragmented Nuclei (%) [6]: 9% | Population Healthy Nuclei (%) [6]: 80% | Population Hoechst High Intensity Objects (%) [6]: 7% | Population Mitochondria Different-Phenotype (%) [6]: 42% | Population Mitotic Cells (%) [6]: 60% | Population Normal (%) [6]: 92% | Population Tubulin-Different-Phenotype (%) [6]: 20% | Total Cell Count [6]: 378 | Population Apoptotic (%) [7]: 39% | Population Fragmented Nuclei (%) [7]: 7% | Population Healthy Nuclei (%) [7]: 76% | Population Hoechst High Intensity Objects (%) [7]: 8% | Population Membrane Permeable-Phenotype (%) [7]: 1% | Population Mitochondria Different-Phenotype (%) [7]: 58% | Population Mitotic Cells (%) [7]: 60% | Population Normal (%) [7]: 91% | Population Pyknosed Nuclei (%) [7]: 16% | Population Tubulin-Different-Phenotype (%) [7]: 47% | Total Cell Count [7]: 352 | Population Apoptotic (%) [8]: 32% | Population Fragmented Nuclei (%) [8]: 9% | Population Healthy Nuclei (%) [8]: 75% | Population Hoechst High Intensity Objects (%) [8]: 16% | Population Membrane Permeable-Phenotype (%) [8]: 0% | Population Mitochondria Different-Phenotype (%) [8]: 53% | Population Mitotic Cells (%) [8]: 68% | Population Normal (%) [8]: 83% | Population Pyknosed Nuclei (%) [8]: 15% | Population Tubulin-Different-Phenotype (%) [8]: 38% | Total Cell Count [8]: 390 | Population Apoptotic (%) [9]: 17% | Population Fragmented Nuclei (%) [9]: 11% | Population Healthy Nuclei (%) [9]: 82% | Population Hoechst High Intensity Objects (%) [9]: 4% | Population Membrane Permeable-Phenotype (%) [9]: 1% | Population Mitochondria Different-Phenotype (%) [9]: 20% | Population Mitotic Cells (%) [9]: 82% | Population Normal (%) [9]: 95% | Population Pyknosed Nuclei (%) [9]: 5% | Population Tubulin-Different-Phenotype (%) [9]: 14% | Total Cell Count [9]: 930 | Population Apoptotic (%) [10]: 35% | Population Fragmented Nuclei (%) [10]: 12% | Population Healthy Nuclei (%) [10]: 76% | Population Membrane Permeable-Phenotype (%) [10]: 0% | Population Mitochondria Different-Phenotype (%) [10]: 34% | Population Mitotic Cells (%) [10]: 64% | Population Pyknosed Nuclei (%) [10]: 10% | Population Tubulin-Different-Phenotype (%) [10]: 21% | Total Cell Count [10]: 494 | Population Apoptotic (%) [11]: 38% | Population Fragmented Nuclei (%) [11]: 10% | Population Healthy Nuclei (%) [11]: 79% | Population Hoechst High Intensity Objects (%) [11]: 6% | Population Membrane Permeable-Phenotype (%) [11]: 0% | Population Mitochondria Different-Phenotype (%) [11]: 40% | Population Mitotic Cells (%) [11]: 61% | Population Normal (%) [11]: 93% | Population Pyknosed Nuclei (%) [11]: 10% | Population Tubulin-Different-Phenotype (%) [11]: 33% | Total Cell Count [11]: 445 | Population Apoptotic (%) [12]: 46% | Population Fragmented Nuclei (%) [12]: 13% | Population Healthy Nuclei (%) [12]: 74% | Population Hoechst High Intensity Objects (%) [12]: 10% | Population Membrane Permeable-Phenotype (%) [12]: 1% | Population Mitochondria Different-Phenotype (%) [12]: 35% | Population Mitotic Cells (%) [12]: 53% | Population Normal (%) [12]: 89% | Population Pyknosed Nuclei (%) [12]: 11% | Population Tubulin-Different-Phenotype (%) [12]: 25% | Total Cell Count [12]: 508

Source: ChEMBL document CHEMBL5058577, “EUbOPEN Chemogenomics Library 2 (Multiplex)” (2022)
